# Molecular target: T1, Muscarinic acetylcholine receptor M1 (Homo sapiens) (UniProt P11229)
# T1 sequence (whole entry): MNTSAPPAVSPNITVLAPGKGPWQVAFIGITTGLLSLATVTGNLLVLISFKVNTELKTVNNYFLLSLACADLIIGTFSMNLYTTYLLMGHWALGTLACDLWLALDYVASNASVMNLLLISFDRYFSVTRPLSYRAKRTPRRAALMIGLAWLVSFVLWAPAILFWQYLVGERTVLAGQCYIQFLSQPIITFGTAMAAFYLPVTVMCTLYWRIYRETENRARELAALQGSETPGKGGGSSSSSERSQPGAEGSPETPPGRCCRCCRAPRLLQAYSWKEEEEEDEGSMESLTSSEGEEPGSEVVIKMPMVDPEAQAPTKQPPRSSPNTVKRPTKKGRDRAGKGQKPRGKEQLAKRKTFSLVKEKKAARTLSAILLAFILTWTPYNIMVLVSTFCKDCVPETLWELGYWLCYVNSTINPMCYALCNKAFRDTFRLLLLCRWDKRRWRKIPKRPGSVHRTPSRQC
# Assay: Positive allosteric modulation at human muscarinic M1 receptor expressing CHO cells assessed as potentiation of acetylcholine-induced calcium mobilization by FLIPR assay
# Assay type: functional, cell-based
# How it was run: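 CHO cells expressing human M1 receptor. Inflection point determined in the presence of an EC20 concentration of acetylcholine. Mean of at least two experiments; interassay variability ±30%.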
row,SMILES,IP [µM]
1,O=C(O)c1cc(CN2CCc3c(Cl)cccc3C2)c2ccccn2c1=O,0.85
2,O=C(O)c1cc(CN2CCc3ncncc3C2)c2ccccn2c1=O,1.8
3,Cn1c(C2CCN(Cc3cc(C(=O)O)c(=O)n4ccccc34)CC2)nc2ccccc21,30
4,COc1ccc(C2CCN(Cc3cc(C(=O)O)c(=O)n4ccccc34)CC2)cc1,4.3
5,O=C(O)c1cc(CN2CCc3cnccc3C2)c2ccccn2c1=O,0.9
6,N#Cc1ccc(C2CCN(Cc3cc(C(=O)O)c(=O)n4ccccc34)CC2)cc1,1.3
7,O=C(O)c1cc(CN2CCc3ccncc3C2)c2ccccn2c1=O,1.7
8,O=C(O)c1cc(CN2CCC(c3cc[nH]n3)CC2)c2ccccn2c1=O,1.5
9,O=C(O)c1cc(CN2CCC(c3ccc(F)cc3)CC2)c2ccccn2c1=O,1.7
10,Cc1ccc2c(c1)CCN(Cc1cc(C(=O)O)c(=O)n3ccccc13)C2,1.1
11,O=C(O)c1cc(CN2CCc3cc(-c4ccncc4)ccc3C2)c2ccccn2c1=O,0.39
12,O=C(O)c1cc(CN2CCc3ccccc3C2c2cccs2)c2ccccn2c1=O (configuration not stated),0.6
13,O=C(O)c1cc(CN2CCC(c3ccc(Br)cc3)CC2)c2ccccn2c1=O,1.2
14,O=C(O)c1cc(CN2CCC(c3ccccc3F)CC2)c2ccccn2c1=O,1.7
15,CCOC(=O)C1c2ccccc2CCN1Cc1cc(C(=O)O)c(=O)n2ccccc12 (configuration not stated),0.34
16,O=C(O)c1cc(CN2CCC(c3ccncn3)CC2)c2ccccn2c1=O,4.3
17,O=C(O)c1cc(CN2CCc3ncccc3C2)c2ccccn2c1=O,0.83
18,O=C(O)c1cc(CN2CCC(n3ccnn3)CC2)c2ccccn2c1=O,1.7
19,CCOC(=O)C1CN(Cc2cc(C(=O)O)c(=O)n3ccccc23)Cc2ccccc21 (configuration not stated),3.6
20,O=C(O)c1cc(CN2CCC(c3cncnc3)CC2)c2ccccn2c1=O,7
21,O=C(O)c1cn(Cc2ccc3ccccc3c2)c2ccccc2c1=O,0.08
22,O=C(O)c1cc(CN2CCc3cc(-c4ccccc4)ccc3C2)c2ccccn2c1=O,0.56
23,O=C(O)c1cc(CN2CCC(n3cccn3)CC2)c2ccccn2c1=O,0.78
24,O=C(O)c1cc(CN2CCC(c3ccc(C(F)(F)F)cc3)CC2)c2ccccn2c1=O,0.46
25,COc1ccc2c(c1)CCN(Cc1cc(C(=O)O)c(=O)n3ccccc13)C2,1.4
26,O=C(O)c1cc(CN2CCc3ccccc3C2C2CCCCC2)c2ccccn2c1=O (configuration not stated),> 100
27,O=C(O)c1cc(CN2CCc3ccccc3C2)c2ccccn2c1=O,1.7

# Reference: ChEMBL document CHEMBL1681740, “Quinolizidinone carboxylic acid selective M1 allosteric modulators: SAR in the piperidine series” (Bioorg Med Chem Lett, 2011)
